Source: ChEMBL document CHEMBL1146092, “Practical synthesis and evaluation of the biological activities of 1alpha,25-dihydroxyvitamin D3 antagonists, 1alpha,25-dihydroxyvitamin D3-26,23-lactams. Designed on the basis of the helix 12-folding inhibition hypothesis” (J Med Chem, 2006)

Experiments:
[1] = molecular target: T1, Vitamin D3 receptor (Gallus gallus) (UniProt O42392); test: Binding affinity to chick intestinal VDR relative to 1,25-D3
T1 sequence (whole entry): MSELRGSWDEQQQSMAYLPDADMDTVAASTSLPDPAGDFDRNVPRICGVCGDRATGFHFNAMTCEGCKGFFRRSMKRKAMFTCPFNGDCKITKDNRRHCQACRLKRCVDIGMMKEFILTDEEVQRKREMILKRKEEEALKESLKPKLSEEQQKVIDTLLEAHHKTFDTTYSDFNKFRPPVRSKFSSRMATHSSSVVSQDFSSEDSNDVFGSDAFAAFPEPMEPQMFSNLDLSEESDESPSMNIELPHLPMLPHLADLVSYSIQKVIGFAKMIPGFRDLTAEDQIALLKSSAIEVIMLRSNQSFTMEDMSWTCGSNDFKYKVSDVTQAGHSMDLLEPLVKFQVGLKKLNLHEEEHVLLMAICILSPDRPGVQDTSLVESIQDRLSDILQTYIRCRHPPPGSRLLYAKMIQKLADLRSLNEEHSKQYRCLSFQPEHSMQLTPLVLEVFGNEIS
Procedure, shortened: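 Competitive binding: receptor solution was incubated with [26,27-methyl-³H]-1,25-D3 (15 000 dpm, 180 Ci/mmol) and graded test compound in ethanol for 60 min at 25 °C. It was then cooled to 4 °C and precipitated with 40% PEG 6000, and the pellet was spun at 2260g for 60 min at 4 °C. Pellet radioactivity was counted by liquid scintillation. Affinity is expressed relative to 1,25-D3 = 100.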

Vitamin D3 receptor = molecular target: T2, Vitamin D3 receptor (Homo sapiens, UniProt P11473); test: Antagonist activity assessed by differentiation of 1,25-D3-induced HL60 cells; format: functional, cell-based; settings: hl-60
T2 sequence (P11473 whole entry): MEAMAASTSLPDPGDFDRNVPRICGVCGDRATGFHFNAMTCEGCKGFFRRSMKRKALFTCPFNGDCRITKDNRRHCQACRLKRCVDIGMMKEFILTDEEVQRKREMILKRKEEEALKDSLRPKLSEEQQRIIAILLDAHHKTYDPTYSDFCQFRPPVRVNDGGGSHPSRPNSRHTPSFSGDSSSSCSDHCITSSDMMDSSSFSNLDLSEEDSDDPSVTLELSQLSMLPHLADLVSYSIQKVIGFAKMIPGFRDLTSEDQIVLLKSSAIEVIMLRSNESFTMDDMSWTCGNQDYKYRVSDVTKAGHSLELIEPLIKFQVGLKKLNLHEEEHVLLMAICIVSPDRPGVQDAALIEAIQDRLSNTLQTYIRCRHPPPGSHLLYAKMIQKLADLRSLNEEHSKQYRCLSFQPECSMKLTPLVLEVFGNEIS
Procedure, shortened: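 HL-60 cells in RPMI-1640 with 10% heat-inactivated FBS, seeded at 3 × 10³ cells/mL. Cells were given graded test compound in ethanol plus 1,25-D3 as the inducer, then cultured 96 h at 37 °C in 5% CO2 with no medium change. NBT (0.1%) and TPA (100 ng/mL) were added at final concentrations for 25 min at 37 °C. NBT-positive cells were counted on cytospin smears, and IC50 was taken.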

[2] = molecular target: T3, Vitamin D3 receptor (Rattus norvegicus) (UniProt P13053); test: Inhibition of rat VDR mediated transactivation of luciferase in COS7 cells; format: functional, cell-based; settings: COS-7
T3 sequence (whole entry): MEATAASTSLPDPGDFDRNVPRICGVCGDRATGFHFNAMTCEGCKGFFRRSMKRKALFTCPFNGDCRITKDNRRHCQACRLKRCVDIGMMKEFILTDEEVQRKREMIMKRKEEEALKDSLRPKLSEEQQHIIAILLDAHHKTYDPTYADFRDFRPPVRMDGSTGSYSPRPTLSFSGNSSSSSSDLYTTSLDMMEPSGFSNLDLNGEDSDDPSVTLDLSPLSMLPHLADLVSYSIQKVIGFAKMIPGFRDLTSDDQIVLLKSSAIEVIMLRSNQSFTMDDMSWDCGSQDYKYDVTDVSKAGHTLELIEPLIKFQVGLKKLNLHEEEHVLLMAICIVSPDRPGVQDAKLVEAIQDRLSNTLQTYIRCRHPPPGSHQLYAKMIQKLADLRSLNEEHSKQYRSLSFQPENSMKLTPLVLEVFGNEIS

[3] = molecular target: T4, Vitamin D3 receptor (Homo sapiens) (UniProt P11473); test: Inhibition of human VDR mediated transactivation of luciferase in COS7 cells; format: functional, cell-based; settings: COS-7
T4 sequence (whole entry): T2 sequence (P11473 whole entry)

Structure (SMILES)	Activity [1]	IC50 (Vitamin D3 receptor)	Activity [2]	Activity [3]
C=C1/C(=C\C=C2/CCC[C@@]3(C)C2CC[C@@H]3[C@H](C)C[C@@H]2C[C@@](C)(O)C(=O)N2CCCCc2ccccc2)C[C@@H](O)C[C@@H]1O (stereo partly drawn)	0.3%	Not Active	–	–
C=C1/C(=C\C=C2/CCC[C@@]3(C)C2CC[C@@H]3[C@H](C)C[C@H]2C[C@](C)(O)C(=O)N2CCc2ccccc2)C[C@@H](O)C[C@@H]1O (stereo partly drawn)	8%	–	–	–
C=C1/C(=C\C=C2/CCC[C@@]3(C)C2CC[C@@H]3[C@H](C)C[C@H]2C[C@](C)(O)C(=O)N2Cc2ccccc2)C[C@@H](O)C[C@@H]1O (stereo partly drawn)	2.74%	–	Dose-dependent effect	Dose-dependent effect
C=C1/C(=C\C=C2/CCC[C@@]3(C)C2CC[C@@H]3[C@H](C)C[C@@H]2C[C@@](C)(O)C(=O)N2Cc2ccc(OC)cc2)C[C@@H](O)C[C@@H]1O (stereo partly drawn)	0.3%	Not Active	–	–
C=C1/C(=C\C=C2/CCC[C@@]3(C)C2CC[C@@H]3[C@H](C)C[C@H]2C[C@@](C)(O)C(=O)N2C(C)C)C[C@@H](O)C[C@@H]1O (stereo partly drawn)	0.14%	Not Active	–	–
C=C1/C(=C\C=C2/CCC[C@@]3(C)C2CC[C@@H]3[C@H](C)C[C@@H]2C[C@](C)(O)C(=O)N2CCCc2ccccc2)C[C@@H](O)C[C@@H]1O (stereo partly drawn)	0.03%	Not Active	–	–
C=C1/C(=C\C=C2/CCC[C@@]3(C)C2CC[C@@H]3[C@H](C)C[C@@H]2C[C@](C)(O)C(=O)N2C(C)C)C[C@@H](O)C[C@@H]1O (stereo partly drawn)	0.11%	Not Active	–	–
C=C1/C(=C\C=C2/CCC[C@@]3(C)C2CC[C@@H]3[C@H](C)C[C@H]2C[C@@](C)(O)C(=O)N2CCCc2ccccc2)C[C@@H](O)C[C@@H]1O (stereo partly drawn)	0.09%	Not Active	–	–
C=C1/C(=C\C=C2/CCC[C@@]3(C)C2CC[C@@H]3[C@H](C)C[C@@H]2C[C@@](C)(O)C(=O)N2CCCc2ccccc2)C[C@@H](O)C[C@@H]1O (stereo partly drawn)	0.19%	Not Active	–	–
C=C1/C(=C\C=C2/CCC[C@@]3(C)C2CC[C@@H]3[C@H](C)C[C@H]2C[C@](C)(O)C(=O)N2Cc2ccc(OC)cc2)C[C@@H](O)C[C@@H]1O (stereo partly drawn)	2.2%	–	–	–
C=C1/C(=C\C=C2/CCC[C@@]3(C)C2CC[C@@H]3[C@H](C)C[C@@H]2C[C@](C)(O)C(=O)N2CCc2ccccc2)C[C@@H](O)C[C@@H]1O (stereo partly drawn)	0.19%	Not Active	–	–
C=C1/C(=C\C=C2/CCC[C@@]3(C)C2CC[C@@H]3[C@H](C)C[C@H]2C[C@](C)(O)C(=O)N2CCCCc2ccccc2)C[C@@H](O)C[C@@H]1O (stereo partly drawn)	5.24%	–	–	–
C=C1/C(=C\C=C2/CCC[C@@]3(C)C2CC[C@@H]3[C@H](C)C[C@H]2C[C@@](C)(O)C(=O)N2Cc2ccc(OC)cc2)C[C@@H](O)C[C@@H]1O (stereo partly drawn)	0.09%	Not Active	–	–
C=C1/C(=C\C=C2/CCC[C@@]3(C)C2CC[C@@H]3[C@H](C)C[C@@H]2C[C@](C)(O)C(=O)N2Cc2ccccc2)C[C@@H](O)C[C@@H]1O (stereo partly drawn)	0.25%	Not Active	–	–
C=C1/C(=C\C=C2/CCC[C@@]3(C)C2CC[C@@H]3[C@H](C)C[C@H]2C[C@](C)(O)C(=O)N2CCCc2ccccc2)C[C@@H](O)C[C@@H]1O (stereo partly drawn)	0.68%	–	–	–
C=C1/C(=C\C=C2/CCC[C@@]3(C)C2CC[C@@H]3[C@H](C)C[C@H]2C[C@@](C)(O)C(=O)N2Cc2ccccc2)C[C@@H](O)C[C@@H]1O (stereo partly drawn)	0.18%	Not Active	–	–
C=C1/C(=C\C=C2/CCC[C@@]3(C)C2CC[C@@H]3[C@H](C)C[C@@H]2C[C@@](C)(O)C(=O)N2C(C)C)C[C@@H](O)C[C@@H]1O (stereo partly drawn)	0.14%	Not Active	–	–
C=C1/C(=C\C=C2/CCC[C@@]3(C)C2CC[C@@H]3[C@H](C)C[C@@H]2C[C@@](C)(O)C(=O)N2CCc2ccccc2)C[C@@H](O)C[C@@H]1O (stereo partly drawn)	0.51%	Not Active	–	–
C=C1/C(=C\C=C2/CCC[C@@]3(C)C2CC[C@@H]3[C@H](C)C[C@H]2C[C@](C)(O)C(=O)N2C(C)C)C[C@@H](O)C[C@@H]1O (stereo partly drawn)	1.52%	–	–	–
C=C1/C(=C\C=C2/CCC[C@@]3(C)C2CC[C@@H]3[C@H](C)C[C@H]2C[C@@](C)(O)C(=O)N2CCCCc2ccccc2)C[C@@H](O)C[C@@H]1O (stereo partly drawn)	0.09%	Not Active	–	–
C=C1/C(=C\C=C2/CCC[C@@]3(C)C2CC[C@@H]3[C@H](C)C[C@@H]2C[C@](C)(O)C(=O)N2Cc2ccc(OC)cc2)C[C@@H](O)C[C@@H]1O (stereo partly drawn)	0.1%	Not Active	–	–
C=C1/C(=C\C=C2/CCC[C@@]3(C)C2CC[C@@H]3[C@H](C)C[C@@H]2C[C@@](C)(O)C(=O)N2Cc2ccccc2)C[C@@H](O)C[C@@H]1O (stereo partly drawn)	0.25%	Not Active	–	–
C=C1/C(=C\C=C2/CCC[C@@]3(C)C2CC[C@@H]3[C@H](C)C[C@H]2C[C@@](C)(O)C(=O)N2CCc2ccccc2)C[C@@H](O)C[C@@H]1O (stereo partly drawn)	0.34%	–	–	–
C=C1/C(=C\C=C2/CCC[C@@]3(C)C2CC[C@@H]3[C@H](C)C[C@@H]2C[C@](C)(O)C(=O)N2CCCCc2ccccc2)C[C@@H](O)C[C@@H]1O (stereo partly drawn)	0.1%	Not Active	–	–
